Source: PubChem BioAssay (several laboratories)
The list is not random: actives were taken first. Their share in the collection is about 2.5%.
MEKK2 WT-MEK5: raises or lowers MEK5 binding to wildtype human MEKK2 PB1 domain; bead flow cytometry, Alexa488-MEK5 binding to MEKK2 WT; actives lie on both sides; 290,000 tested, 1.1% active; AID 1531; Q9Y2U5; binding response (% of control), % at 10 µM; in the data active = binding response below about 67% or above about 130%
UCH37 DUB inh: inhibitors of human deubiquitinating enzyme UCH37; Q9Y5K5; purified proteasome/UCH37, Ub-AMC cleavage fluorescence; inhibition, % (no concentration beside the values); 330,000 tested, 0.33% active; AID 588478;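 active = mean inhibition over replicate wells above about 20%, limit read from the data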;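 also: 0% = compound-free wells with enzyme and 100% = wells lacking proteasome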
Target sequence (Q9Y5K5 whole entry, looked up): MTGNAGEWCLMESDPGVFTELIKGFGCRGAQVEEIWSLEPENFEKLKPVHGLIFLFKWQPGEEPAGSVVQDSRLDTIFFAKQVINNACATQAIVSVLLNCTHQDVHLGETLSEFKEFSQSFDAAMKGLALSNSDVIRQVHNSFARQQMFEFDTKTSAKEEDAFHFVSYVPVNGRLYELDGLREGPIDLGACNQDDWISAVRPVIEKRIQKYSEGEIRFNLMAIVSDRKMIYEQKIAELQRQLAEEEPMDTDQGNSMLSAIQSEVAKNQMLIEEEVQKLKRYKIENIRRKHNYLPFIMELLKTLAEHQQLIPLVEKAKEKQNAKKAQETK
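Assay system: Proteasome-bound UCH37. Buffer or medium: pH 7.4 Tris-HCl (50 mM) with ovalbumin, ATP-MgCl2, DTT. Incubation: 30 min preincubation with enzyme, 25 min cleavage at room temperature. Measured by: fluorescence, ex 355 nm, em 460 nm. Read-out basis: percent inhibition. Control set: wells without proteasome as full block, compound-free enzyme plus substrate as uninhibited.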
T cell HTS: modulates CD8 T cell binding to vesicles; 2C CD8+ T cell-vesicle binding, flow cytometry; hits give low values; response (vesicle binding), % at 7 µM; 330,000 tested, 0.068% active; AID 2052;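 active = response, share of CD8 T cells binding vesicles, and their 90th percentile fluorescence all below set limits, cut at about 80% in these data, passing the limit was not always enough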;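 also: values below 100% mean blocked vesicle binding to the CD8+ T cells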
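Material: murine 2C transgenic CD8+ T lymphocytes / Also added: QL9-peptide-loaded Drosophila micro-vesicles bearing Ld, ICAM-1 and B7-1 / Schedule: binding step 1.5 h, 37 °C, antibody labelling 20 min, ice / Signal: flow cytometry, PE anti-B7-1 (FL2) versus Alexa647 anti-CD8 (FL8), PFA-fixed / Evaluation: percent CD8+ FL2 mean versus row control / Benchmarks: naked versus QL9-loaded vesicles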
MEKK3 PB1 HTS: raises or lowers MEK5 binding to the human MEKK3 PB1 domain; Q99759; bead-based flow cytometry, Alexa488-MEK5 binding to MEKK3; actives lie on both sides; 0 = blocked by unlabeled MEK5, 100 = vehicle; binding response (% of control), % at 10 µM; 290,000 tested, 1.4% active;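 active = binding response more than 3 SD above or below the average of its plate-row segment, actives on both sides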;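 also: Alexa488 bead fluorescence after subtracting the streptavidin-only scavenger bead signal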
Rce1 inhib: inhibitors of yeast Ras-converting enzyme; Q03530; yeast membranes, quenched prenylated peptide cleavage fluorescence; calls only; 290,000 tested, 0.27% active;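 active = fall in fluorescence gain of 50% or more versus controls, with final raw signal at or below 3038400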;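 also: plate controls were neutral control wells for no effect and wells lacking membranes for full effect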
MEKK2 mut-MEK5: signal of MEK5 binding to mutant human MEKK2 PB1 domain; bead flow cytometry, Alexa488-MEK5 binding to MEKK2 mutant; percent response, % at 10 µM; 290,000 tested, 0.35% active; in the data active = percent response above about 24%, passing the limit was not always enough
MEKK2wt confirm: raises or lowers MEK5 binding to wildtype human MEKK2, retest | shares compounds with MEKK3 PB1 HTS | AID 1892 | 5,900 tested, 2.4% active | bead flow cytometry, Alexa488-MEK5 binding to MEKK2 WT; actives lie on both sides | binding response (% of control), % at 10 µM; in the data active = binding response below about 16% or above about 210%; inactive = in between
MEKK2mut-MEK5: signal of MEK5 binding to mutant human MEKK2, retest | shares compounds with MEKK3 PB1 HTS | bead flow cytometry, Alexa488-MEK5 binding to MEKK2 mutant | percent response, % at 10 µM | 5,900 tested, 2% active; in the data active = percent response mostly above about 71%, no sharp cut-off; inactive = mostly below about 38%;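 also: higher means compound restores mutant binding toward wildtype level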
MEKK3-MEK5 inh: MEKK3-MEK5 PB1 inhibition, single concentration confirmation | shares compounds with MEKK3 PB1 HTS | bead flow cytometry, Alexa488-MEK5 binding to MEKK3; hits give low values | binding response (% of control), % at 10 µM | 5,900 tested, 1.8% active;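 active = binding response below 72% of control, or above a set upper limit, though filed actives all read lower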;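 also: 100% = DMSO only wells and 0% = binding blocked by excess unlabeled MEK5; lower values mean stronger disruption of MEK5 binding to MEKK3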
* = called active by the depositor; i = inactive; x = no result shown; [ ] = remark or other dose.

SMILES	MEKK2 WT-MEK5	UCH37 DUB inh	T cell HTS	MEKK3 PB1 HTS	Rce1 inhib	MEKK2 mut-MEK5	MEKK2wt confirm	MEKK2mut-MEK5	MEKK3-MEK5 inh
CCCC1(c2ccccc2)NC(=O)N(CC(=O)Nc2cc(C)on2)C1=O (stereo not given)	80.0	-0.6	300.3	65.0*[inhibitor]	i	-3.0	91.0	-5.0	97.0
CN(C)C(=O)c1ccc(Oc2ccc(C(=O)N(C)C)cc2)cc1	75.0	-1.6	345.4	66.0*[inhibitor]	i	-14.0	100.0	-1.0	100.0
CCOC(=O)c1c(NC(C)=O)sc2c(O)c(Br)cc(Br)c12	105.0	9.1	286.0	132.0*	i	0.0	73.0	-15.0	76.0
C=CCn1c(COc2ccccc2)nnc1SC(C)C(=O)NN=Cc1cc(Cl)ccc1O (stereo not given)	x	-0.7	x	x	x	x	x	x	x
COc1ccc2c(c1)C(=O)OC2CC(=O)O (stereo not given)	14.0*[inhibitor]	-0.9	546.6	9.0*[inhibitor]	i	-15.0	105.0	0.0	105.0
COC(=O)c1cc(NC(=O)c2cc(C(C)(C)C)nn2Cc2ccc(F)cc2)ccc1N1CCOCC1	130.0	-8.0	944.7	133.0*	i	32.0	103.0	-2.0	103.0
CN(C)CCCNc1nc(-c2ccc(Cl)cc2)nc2ccccc12	141.0*	3.0	172.6	111.0	i	16.0	134.0	15.0	106.0
Cc1nc(/C=[N+](\[O-])C(C)(C)C=NO)n(O)c1C	x	18.7	x	x	x	x	x	x	x
CCCCNC(=S)Nc1ccccc1F	108.0	5.1	206.8	111.0	i	25.0*	108.0	0.0	101.0
O=C(CCC(=O)N1CCOc2ccc(Cl)cc21)NCCCN1CCN(c2ccccc2F)CC1	114.0	3.8	264.3	103.0	i	4.0	x	x	x
COc1nc(NN=Cc2ccccc2F)nc(N2CCCCC2)n1	x	-1.0	x	x	x	x	x	x	x
Cc1ccc2c(c1)c1c3n2CCN=C3CCC1	91.0	2.0	203.0	89.0	i	-4.0	x	x	x
NS(=O)(=O)c1ccc(N/N=C/c2cn(-c3ccccc3)nc2-c2cccs2)c([N+](=O)[O-])c1	85.0	x	440.4	95.0	i	-4.0	x	x	x
CCOc1cc(C=NNC(=O)c2cc(-c3cccnc3)nc3ccccc23)ccc1O	x	5.5	x	x	x	x	x	x	x
C/C=C/c1ccc(OCC(=O)Nc2cc(C(F)(F)F)ccc2N2CCOCC2)c(OC)c1	103.0	5.2	174.9	96.0	i	1.0	x	x	x
CCc1cc2ccc(OC)cc2nc1SCC(=O)NNC(C)=O	124.0	1.0	723.7	135.0*	i	6.0	99.0	-1.0	103.0
Cc1ccc(C=NNC(=O)c2cccc(NC(=O)c3ccccc3Cl)c2)o1	x	6.0	x	x	x	x	x	x	x
CN(C)CCn1cnc2c(c1=N)C(c1ccccc1)c1ccc3ccccc3c1O2 (stereo not given)	142.0*	8.0	484.4	106.0	i	17.0	149.0	23.0	99.0
CC1=CC(=NNC(=O)c2ccc(O)cc2)CC1	x	4.7	x	x	x	x	x	x	x
O=C(CCc1nnc(CCCCc2ccccc2)o1)NCCCc1cccnc1	9.0*[inhibitor]	-4.4	275.5	66.0	i	-19.0	102.0	4.0	106.0
Cc1c(C)[n+](=O)c(-c2ccc(Br)cc2)c(C)n1[O-]	47.0*[inhibitor]	1.5	347.5	50.0*[inhibitor]	i	-7.0	94.0	-9.0	98.0
O=C(NN1C(=O)c2ccccc2C1=O)c1ccncc1	102.0	4.5	192.3	104.0	i	2.0	x	x	x
